# BB579 growth dn: yeast BB579 growth reduction in restrictive medium; S. cerevisiae BB579 growth, OD615, 48 h; inhibition, % at 10 µM; 0.51% of 140,000 active; AID 804;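 active = inhibition above a set limit, 3 SD over the mean compound inhibition, cut at about 44% in these data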
#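 Assay system – yeast BB579 (DeaD) · Dosing – single compound dose of 10 µM, 0.25% DMSO final · Detection – OD615 turbidity measurement · Buffer or medium – CSMM-D restrictive synthetic medium containing dextrose (glucose) · Benchmarks – positive control amphotericin B 10 µg/mL · Incubation – 48 h exposure, 30 °C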
# Yeast lifespan up: extends the lifespan of yeast | S. cerevisiae growth with nicotinamide, OD615; deaD strain in restrictive glucose medium | inhibition of the nicotinamide effect, % at 10 µM | 0.68% of 130,000 active | AID 775;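 active = inhibition above a set limit, placed 3 SD over the median of all compounds, cut at about 26% in these data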;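 also: 0% = nicotinamide-treated wells and 100% = cells grown without nicotinamide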
#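 Material: Modified budding yeast, DeaD strain | Medium: Restrictive glucose medium | Probe or stimulus: 1.5 mM nicotinamide | Dosing: Single dose 10 µM compound, 0.25% DMSO | Times: 48 h at 30 °C | Technique: OD615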
# RAM inhibit: yeast RAM network inhibition; S. cerevisiae dse1pr::URA3 reporter, 5-FOA growth OD615, 2 d; analog-sensitive cbk1-as2 kinase mutant strain; AID 868; 1.8% of 190,000 active; inhibition, % at 50 µM;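 active = inhibition above a set limit, 3 SD over mean compound inhibition, cut at about 8.4% in these data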;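 also: 0% = DMSO-only wells with no growth and 100% = 10 µM 1-NA-PP1 full growth; inhibition rescues growth on 5-FOA so higher OD means more RAM inhibition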
# Measles CPE: protection of cells from measles virus; Measles virus-infected cells, CPE protection, absorbance; protection (pct of control), % at 4 µM; 1.5% of 140,000 active; AID 841; in the data active = protection mostly above about 24%, no sharp cut-off; inactive = mostly below about 26%
# * = called active by the depositor; · = no result shown. Compounds with a hit are over-represented: about 3.8% of the library has one in this group of screens.
SMILES,BB579 growth dn,Yeast lifespan up,RAM inhibit,Measles CPE
CCCNC(=O)c1nnsc1Sc1ccc(Cl)cc1,·,·,1,·
C#CCn1c(=NC(=O)c2cc(-c3cccs3)nc3ccccc23)sc2cc(S(N)(=O)=O)ccc21,-28,3,9.7*,5
CC(C)(O)C#Cc1ccccc1C(=O)NC(CC(N)=O)C(=O)O (stereo not drawn),-24,-6,2,65*
O=C(Nc1nc2ccccc2[nH]1)c1ccc(F)cc1,-28,-5,1,15
CSCCC(NC(N)=O)C(=O)Nc1ccc2ccccc2c1 (stereo not drawn),·,·,2,·
O=C(O)c1cc2c(ccc3ccccc32)oc1=O,67*,-11,-1,6
Cc1ccc(C)c(S(=O)(=O)N2C(=S)NC(=O)C2CC(C)C)c1 (stereo not drawn),-26,31,6,41*
CCN(C(=O)COC(=O)/C=C/c1ccccc1)C1CCCCC1,·,·,2,·
Cc1ccc(S(=O)(=O)n2nc(C)cc2C)cc1,-30,-7,0,8
N#CC(c1cccc(Cl)c1)c1ncc(C(F)(F)F)cc1Cl (stereo not drawn),-40,24,2,9
COCCCNC(=O)c1cccc(C(=O)NCCCOC)c1,-48,-17,1,23*
COc1ccc(-c2noc(CN3C(=O)c4ccccc4C3=O)n2)cc1,-46,-2,2,37*
CC(=O)Nc1c(C)ccc(CNC(=O)COc2cc(C)ccc2C)c1C,-46,4,1,15
Cn1c(NCc2ccccc2)nc2c1c(=O)n(Cc1ccc(Br)cc1)c(=O)n2C,3,-4,4,13
CCN(CC)C(=O)c1cnn(-c2ccccc2)c1NC(=O)c1ccccc1F,-24,·,2,6
CCCCCC1CCC(C(=O)O)CC1 (stereo not drawn),52*,-7,0,9
Cc1cc(Br)ccc1OCC(=O)NNC(=O)c1cnccn1,-1,-5,0,37*
COc1ccc(C2=NN(C(=O)/C=C/c3ccccc3)C(c3ccccc3)C2)c(OC(C)=O)c1 (stereo not drawn),-47,6,7,15
CC(=O)Nc1ccc(S(=O)(=O)NC2(C(F)(F)F)C(=O)Nc3c2c(=O)[nH]c(=O)n3Cc2cccnc2)cc1 (stereo not drawn),·,·,1,·
COc1ccc(S(=O)(=O)N2CCC(C(=O)Nc3ccc4c(c3)OCCO4)CC2)cc1OC,-34,-5,11*,13
COC(=O)C1=C(C)N(c2cccc(OC)c2)C(=O)/C1=C\c1ccco1,-36,20,9.0*,6
Cc1cc([N+](=O)[O-])ccc1NCc1ccc2ccccc2c1,-51,-9,9.8*,4
CCCn1c(N2CCN(C(=O)Nc3ccccc3)CC2)nc2ccccc21,·,·,1,·
CN(C)c1ccc(N/C=C/C(=O)C(C)(C)C)cc1,-50,0,2,53*
COc1cc(-c2nnc(SCC(=O)OC3CCCCC3)o2)cc(OC)c1OC,-54,-11,9.0*,10
SMILES,BB579 growth dn,Yeast lifespan up,RAM inhibit,Measles CPE
CCS(=O)(=O)NCC(c1ccco1)N1CCN(c2ccc(F)cc2)CC1 (stereo not drawn),-35,5,1,2
Cn1cc(/C=C2\SC(=O)NC2=S)c2ccccc21,·,·,10*,·
CC1CCCN(CCCOc2ccccc2-c2ccccc2)C1 (stereo not drawn),·,·,0,·
O=C(CCC1CCCN(C(=O)C2=CCCCC2)C1)N1CCN(c2ccccn2)CC1 (stereo not drawn),·,·,2,·
CCCc1cc(=O)[nH]c(SCc2nc3ccccc3s2)n1,-20,-15,4,27
COc1ccc(-n2c(N)c(C(=O)NCc3ccco3)c3nc4ccccc4nc32)cc1OC,-33,9,6,6
O=C(COc1c(CO)cc(Br)cc1CO)NC1CCCc2ccccc21 (stereo not drawn),·,·,3,·
Cc1cccc(NC(=O)C2CC(=O)N/C(=N/N=C/c3ccco3)S2)c1 (stereo not drawn),-8,24,7,30*
COc1ccc(Cl)cc1C(=O)NNC1CC(=O)N(Cc2ccc(Cl)cc2)C1=O (stereo not drawn),-29,0,0,26
CCOC(=O)Cc1csc(NC(=O)CSc2cc(Cl)ccc2Cl)n1,-5,6,4,29*
COc1ccc(OC)c2[nH]c(=O)c(CCNC(=O)c3cc4ccccc4o3)cc12,-49,-10,2,13
CCOC(=O)N/N=C/c1c(F)c(F)c(F)c(F)c1F,-22,-2,0,4
CC(=O)N1CCc2cc(C(=O)CN3CCC(C)CC3)ccc21,-26,-3,2,35*
COc1cccc(OCC(O)CN(CCO)Cc2ccccc2)c1 (stereo not drawn),-13,-2,1,32*
O=C(Cc1cccs1)N/N=C/C(Br)=C/c1ccccc1,-42,-1,2,48*
C/C(CCc1oc2ccc(Cl)cc2c1-c1ccc(C)o1)=N\O,-28,·,9.4*,12
CNC(=O)COC(=O)c1cc(=O)[nH]c2ccccc12,8,54*,0,2
O=C(CCC(=O)c1cccs1)NCc1ccc(F)cc1,-53,-7,1,2
COc1ccccc1C1C2=C(N=C3SCC(=O)N31)c1ccccc1CC2 (stereo not drawn),-60,-9,3,9
CCC(C)(C)C1CCc2nc3ccccc3c(C(=O)OC(C)C(=O)Nc3c(C)n(C)n(-c4ccccc4)c3=O)c2C1 (stereo not drawn),-45,-2,2,11
COc1ccc(N(C(=O)C(C)C)S(=O)(=O)c2ccc(Cl)cc2)cc1,-50,51*,5,21
CCOC(=O)c1nnn(-c2nonc2N)c1CSc1nnc(N)s1,·,·,1,·
CCCOc1ccc(N2C(=O)C3ON(c4ccccc4)C(CCC)C3C2=O)cc1 (stereo not drawn),-22,-7,2,25*
NC(=O)CN1CCN(S(=O)(=O)c2ccc(Br)cc2)CC1,·,·,1,·
Cc1cccc(C)c1NC(=S)N(CCCN1CCOCC1)Cc1cccnc1,·,·,1,·
SMILES,BB579 growth dn,Yeast lifespan up,RAM inhibit,Measles CPE
COC(=O)c1cc(NC(=O)N2c3ccccc3Sc3ccccc32)cc(C(=O)OC)c1,-65,-5,9.8*,8
CCOC(=O)C(C)(C)N(Cc1ccccc1C)S(=O)(=O)c1ccc(Cl)c([N+](=O)[O-])c1,-58,14,9.3*,16
NCc1oc(-c2ccccc2)cc1C(=O)O,·,·,0,·
O=c1c2cc(N3CCOCC3)ccc2[nH]c(=S)n1Cc1ccccc1Cl,·,·,8.5*,·
S=c1[nH]nc(-c2ccccc2)n1/N=C/c1ccc(-c2ccccc2Cl)o1,-4,-1,1,70*
c1ccc(-c2nc(CSc3nnc(-c4cccs4)o3)cs2)cc1,-44,-9,9.9*,23
CCN(CC)S(=O)(=O)c1ccc(-c2nnco2)cc1,2,-3,2,2
CC(=O)c1ccc(NC(=O)C(C)NCc2ccccc2Cl)cc1 (stereo not drawn),·,·,0,·
O=C(CSc1nnc2scc(-c3ccccc3)n12)NCc1ccc2c(c1)OCO2,-38,-5,9.6*,2
COc1cccc2cc(-c3nnc(SCC(=O)NCc4ccccc4)n3C)oc12,-27,-2,9.1*,7

# Screens: PubChem BioAssay, several laboratories
